Results published in ChEMBL document CHEMBL4715780, “Biological evaluation of tetracationic compounds based on two 1,4-diazabicyclo[2.2.2]octane moieties connected by different linkers” (Bioorg Med Chem, 2016).

Legend:
[1] = test system: Pseudomonas aeruginosa; assay: Bactericidal activity against Pseudomonas aeruginosa ATCC 9027 assessed as colony forming unit at 2.5 ug/ml measured at 2 hrs by time kill assay (reference value: 3.6 x 10^5 CFU/ml); type: functional; settings: dose 2.5 µg/ml
How it was run: (§1)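 Overnight Pseudomonas aeruginosa culture adjusted in Mueller–Hinton broth to about 2.5 × 10⁵ CFU/mL. Compound added at 2.5, 5 or 10 µg/mL, then incubated at 37 °C with shaking (580 rpm) for 22 h. Viable colonies counted on plates at 2, 4, 6, 8 and 22 h. Quantification limit 100 CFU/mL; triplicate.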

[2] = test system: Pseudomonas aeruginosa; assay: Bactericidal activity against Pseudomonas aeruginosa ATCC 9027 assessed as reduction in colony forming unit at 2.5 ug/ml measured at 8 hrs by time kill assay relative to control; type: functional; set-up: scale not given: the % may be the effect or the level left; settings: dose 2.5 µg/ml; how it was run: as §1
[3] = test system: Proteus vulgaris; assay: Antibacterial activity against Proteus vulgaris ATCC 6380 assessed as concentration required to inhibit visible growth by CLSI protocol based serial microdilution method; type: functional
[4] = Selectivity index, ratio of CC50 for HEK293T cells assessed as reduction in cell viability measured after 24 hrs by MTT assay to MIC for Staphylococcus aureus ATCC 25923 assessed as bacterial growth inhibition by CLSI protocol based serial microdilution method; type: toxicity; settings: human, read-out: Selectivity Index
[5] = test system: Staphylococcus aureus; assay: Antibacterial activity against methicillin-resistant Staphylococcus aureus CEMTC 1733 assessed as concentration required to inhibit visible growth by CLSI protocol based serial microdilution method; type: functional
[6] = test system: Proteus vulgaris; assay: Antibacterial activity against Proteus vulgaris ATCC 6380 assessed as bacterial growth inhibition by CLSI protocol based serial microdilution method; type: functional
[7] = test system: Staphylococcus aureus; assay: Antibacterial activity against […] Staphylococcus aureus ATCC 25923 assessed as concentration required to inhibit visible growth by CLSI protocol based serial microdilution method; type: functional
[8] = test system: Pseudomonas aeruginosa; assay: Bactericidal activity against Pseudomonas aeruginosa ATCC 9027 assessed as reduction in colony forming unit at 5 ug/ml measured at 8 hrs by time kill assay relative to control; type: functional; set-up: scale not given: the % may be the effect or the level left; settings: dose 5 µg/ml; how it was run: as §1
[9] = test system: Pseudomonas aeruginosa; assay: Bactericidal activity against Pseudomonas aeruginosa ATCC 9027 assessed as reduction in colony forming unit at 2.5 ug/ml measured at 6 hrs by time kill assay relative to control; type: functional; set-up: scale not given: the % may be the effect or the level left; settings: dose 2.5 µg/ml; how it was run: as §1
[10] = test system: Escherichia coli; assay: Antibacterial activity against Escherichia coli ATCC 25922 assessed as concentration required to inhibit visible growth by CLSI protocol based serial microdilution method; type: functional
[11] = test system: Pseudomonas aeruginosa; assay: Bactericidal activity against Pseudomonas aeruginosa ATCC 9027 assessed as colony forming unit at 5 ug/ml measured at 8 hrs by time kill assay (reference value: 2.7 x 10^8 CFU/ml); type: functional; settings: dose 5 µg/ml; how it was run: as §1
[12] = test system: Salmonella typhimurium; assay: Antibacterial activity against Salmonella enterica ATCC 14028 assessed as bacterial growth inhibition by CLSI protocol based serial microdilution method; type: functional, Salmonella enterica subsp. enterica serovar Typhimurium
[13] = test system: Staphylococcus aureus; assay: Bactericidal activity against […] Staphylococcus aureus ATCC 25923 assessed as colony forming unit at 2.5 ug/ml measured at 22 hrs by time kill assay (reference value: 2.9 x 10^9 CFU/ml); type: functional; settings: dose 2.5 µg/ml
How it was run: (§2)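 S. aureus overnight culture was adjusted in MHB to ~8 × 10⁵ CFU/mL. Compound was added and the mixture incubated at 37 °C with shaking (580 rpm) for 22 h. Aliquots were plated for colony counts at 2, 4, 6, 8 and 22 h, with a quantification limit of 100 CFU/mL. Runs were done in triplicate.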

[14] = test system: Pseudomonas aeruginosa; assay: Bactericidal activity against Pseudomonas aeruginosa ATCC 9027 assessed as reduction in colony forming unit at 10 ug/ml measured at 6 hrs by time kill assay relative to control; type: functional; set-up: scale not given: the % may be the effect or the level left; settings: dose 10 µg/ml; how it was run: as §1
[15] = test system: Candida albicans; assay: Antifungal activity against Candida albicans CEMTC 34 assessed as fungal growth inhibition by CLSI protocol based serial microdilution method; type: functional
How it was run: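 Candida albicans grown in Sabouraud dextrose broth with two-fold serial compound dilutions from water stocks; final inoculum about 5 × 10⁵ CFU/mL. Incubated at 37 °C with orbital shaking (580 rpm). MIC is the lowest concentration preventing growth, by absorbance at 595 nm. MFC is the lowest concentration with no visible growth. Duplicates in two separate experiments.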

[16] = test system: Pseudomonas aeruginosa; assay: Bactericidal activity against Pseudomonas aeruginosa ATCC 9027 assessed as reduction in colony forming unit at 2.5 ug/ml measured at 2 hrs by time kill assay relative to control; type: functional; set-up: scale not given: the % may be the effect or the level left; settings: dose 2.5 µg/ml; how it was run: as §1
[17] = test system: Salmonella typhimurium; assay: Antibacterial activity against Salmonella enterica ATCC 14028 assessed as concentration required to inhibit visible growth by CLSI protocol based serial microdilution method; type: functional, Salmonella enterica subsp. enterica serovar Typhimurium
[18] = test system: Pseudomonas aeruginosa; assay: Bactericidal activity against Pseudomonas aeruginosa ATCC 9027 assessed as colony forming unit at 2.5 ug/ml measured at 8 hrs by time kill assay (reference value: 2.7 x 10^8 CFU/ml); type: functional; settings: dose 2.5 µg/ml; how it was run: as §1
[19] = Selectivity index, ratio of CC50 for HEK293T cells assessed as reduction in cell viability measured after 24 hrs by MTT assay to MIC for Enterococcus faecalis ATCC 51299 assessed as bacterial growth inhibition by CLSI protocol based serial microdilution method; type: toxicity; settings: human, read-out: Selectivity Index
[20] = test system: Citrobacter freundii; assay: Antibacterial activity against Citrobacter freundii ATCC 8090 assessed as bacterial growth inhibition by CLSI protocol based serial microdilution method; type: functional
[21] = test system: Pseudomonas aeruginosa; assay: Bactericidal activity against Pseudomonas aeruginosa ATCC 9027 assessed as colony forming unit at 5 ug/ml measured at 22 hrs by time kill assay (reference value: 1.7 x 10^9 CFU/ml); type: functional; settings: dose 5 µg/ml; how it was run: as §1
[22] = test system: Staphylococcus aureus; assay: Antibacterial activity against […] Staphylococcus aureus ATCC 25923 assessed as bacterial growth inhibition by CLSI protocol based serial microdilution method; type: functional
[23] = test system: Pseudomonas aeruginosa; assay: Bactericidal activity against Pseudomonas aeruginosa ATCC 9027 assessed as colony forming unit at 5 ug/ml measured at 4 hrs by time kill assay (reference value: 1.2 x 10^7 CFU/ml); type: functional; settings: dose 5 µg/ml; how it was run: as §1
[24] = test system: Staphylococcus aureus; assay: Bactericidal activity against […] Staphylococcus aureus ATCC 25923 assessed as colony forming unit at 1.25 ug/ml measured at 2 hrs by time kill assay (reference value: 10^6 CFU/ml); type: functional; settings: dose 1.25 µg/ml; how it was run: as §2
[25] = test system: Staphylococcus aureus; assay: Antibacterial activity against methicillin-resistant Staphylococcus aureus CEMTC 1695 assessed as concentration required to inhibit visible growth by CLSI protocol based serial microdilution method; type: functional
[26] = test system: Staphylococcus aureus; assay: Bactericidal activity against […] Staphylococcus aureus ATCC 25923 assessed as colony forming unit at 5 ug/ml measured at 8 hrs by time kill assay (reference value: 2.7 x 10^8 CFU/ml); type: functional; settings: dose 5 µg/ml; how it was run: as §2
[27] = Selectivity index, ratio of CC50 for HEK293T cells assessed as reduction in cell viability measured after 24 hrs by MTT assay to MIC for Salmonella enterica ATCC 14028 assessed as bacterial growth inhibition by CLSI protocol based serial microdilution method; type: toxicity; settings: human, read-out: Selectivity Index
[28] = test system: Staphylococcus aureus; assay: Bactericidal activity against […] Staphylococcus aureus ATCC 25923 assessed as colony forming unit at 5 ug/ml measured at 4 hrs by time kill assay (reference value: 7.8 x 10^6 CFU/ml); type: functional; settings: dose 5 µg/ml; how it was run: as §2
[29] = test system: Pseudomonas aeruginosa; assay: Bactericidal activity against Pseudomonas aeruginosa ATCC 9027 assessed as colony forming unit at 10 ug/ml measured at 6 hrs by time kill assay (reference value: 10^8 CFU/ml); type: functional; settings: dose 10 µg/ml; how it was run: as §1
[30] = test system: Staphylococcus aureus; assay: Bactericidal activity against […] Staphylococcus aureus ATCC 25923 assessed as reduction in colony forming unit at 5 ug/ml measured at 4 hrs by time kill assay relative to control; type: functional; set-up: scale not given: the % may be the effect or the level left; settings: dose 5 µg/ml; how it was run: as §2

| Structure (SMILES) | Activity [1] | Activity [2] | MBC [3] | selectivity ratio at 24 h [4] | MBC [5] | MIC [6] | MBC [7] | Activity [8] | Activity [9] | MBC [10] | Activity [11] | MIC [12] | Activity [13] | Activity [14] | MIC [15] | Activity [16] | MBC [17] | Activity [18] | selectivity ratio at 24 h [19] | MIC [20] | other results |
| --- | --- | --- | --- | --- | --- | --- | --- | --- | --- | --- | --- | --- | --- | --- | --- | --- | --- | --- | --- | --- | --- |
| CCCCCCCCCCCC[N+]12CC[N+](CCC[N+]34CC[N+](CCCCCCCCCCCC)(CC3)CC4)(CC1)CC2 | 330 CFU/ml | >=99.9% | > 100 µg/mL | 22 | 1 µg/mL | 100 µg/mL | 1.2 µg/mL | >=99.9% | >=99.9% | 3.1 µg/mL | <100 CFU/ml | 1.6 µg/mL | <100 CFU/ml | >=99.9% | 3.1 µg/mL | >=99.9% | 3.1 µg/mL | <100 CFU/ml | 4 | 1.6 µg/mL | Activity [21]: <100 CFU/ml; MIC [22]: 0.3 µg/mL; Activity [23]: <100 CFU/ml; Activity [24]: <100 CFU/ml; MBC [25]: 1 µg/mL; Activity [26]: <100 CFU/ml; selectivity ratio at 24 h [27]: 4; Activity [28]: <100 CFU/ml; Activity [29]: <100 CFU/ml |
| CCCCCCCCCCCC[N+]12CC[N+](Cc3ccccc3C[N+]34CC[N+](CCCCCCCCCCCC)(CC3)CC4)(CC1)CC2 | 6800 CFU/ml | >=99.9% | > 100 µg/mL | 7 | 1 µg/mL | 100 µg/mL | 1.2 µg/mL | >=99.9% | >=99.9% | 3.1 µg/mL | <100 CFU/ml | 16 µg/mL | <100 CFU/ml | >=99.9% | 3.1 µg/mL | >=90% | 3.1 µg/mL | 300 CFU/ml | 5 | 1.6 µg/mL | Activity [30]: 99.9%; Activity [21]: <100 CFU/ml; MIC [22]: 0.6 µg/mL; Activity [23]: <100 CFU/ml; Activity [24]: <670 CFU/ml; MBC [25]: 1 µg/mL; Activity [26]: <100 CFU/ml; selectivity ratio at 24 h [27]: 3; Activity [28]: <100 CFU/ml; Activity [29]: <100 CFU/ml |
